# Results as given in ChEMBL document CHEMBL4689842, “EUbOPEN Chemogenomics Library wave 1” (2021).
# Key:
# [1] = system: HEK-293T; test: Multiplex assay against HEK293T; format: toxicity, cell-based; settings: human;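 for Population Tubulin-Different-Phenotype (%): share of the cells with healthy nuclei that show this phenotype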
# Procedure, shortened: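 Hoechst33342, BioTracker Green Microtubule Cytoskeleton Dye, MitoTracker Red and Annexin V Alexa Fluor 680 were added to live cells at seeding, and imaging on a CQ1 microscope at 37°C and 5% CO2 followed compound addition. Gating by CellPathfinder machine learning separated cells into Hoechst high-intensity objects or normal cells, then normal cells into healthy, pyknosed or fragmented nuclei, then pyknosed cells into mitotic or apoptotic. Per cents of healthy-nucleus cells are reported for the tubulin, mitochondrial-mass and membrane-permeability phenotypes.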
# [2] = system: Fibroblast; test: Incucyte cell viability with human fibroblast; format: toxicity, cell-based; settings: 10 µM, compound concentration 10 uM; note: filed as whole numbers so only -1 and 0 and 1 occur
# [3] = 12 h, 1 µM, compound concentration 1 uM, replicate 1
# [4] = 12 h, 1 µM, compound concentration 1 uM, replicate 2
# [5] = 12 h, 10 µM, compound concentration 10 uM, replicate 1
# [6] = 12 h, 10 µM, compound concentration 10 uM, replicate 2
# [7] = 24 h, 1 µM, compound concentration 1 uM, replicate 1
# [8] = 24 h, 1 µM, compound concentration 1 uM, replicate 2
# [9] = 24 h, 10 µM, compound concentration 10 uM, replicate 1
# [10] = 24 h, 10 µM, compound concentration 10 uM, replicate 2
# [11] = 48 h, 1 µM, compound concentration 1 uM, replicate 1
# [12] = 48 h, 1 µM, compound concentration 1 uM, replicate 2
# [13] = 48 h, 10 µM, compound concentration 10 uM, replicate 1
# [14] = 48 h, 10 µM, compound concentration 10 uM, replicate 2
compound,measurement,setting,value
N#Cc1cccc(C(=O)Nc2cc(-c3ccccc3)nn2-c2ccccc2)c1,Population Apoptotic (%),[1]; [3],48%
same,Population Healthy Nuclei (%),[1]; [3],41%
same,Population Hoechst High Intensity Objects (%),[1]; [3],13%
same,Population Membrane Permeable-Phenotype (%),[1]; [3],2%
same,Population Mitochondria Different-Phenotype (%),[1]; [3],85%
same,Population Mitotic Cells (%),[1]; [3],51%
same,Population Normal (%),[1]; [3],86%
same,Population Pyknosed Nuclei (%),[1]; [3],49%
same,Population Tubulin-Different-Phenotype (%),[1]; [3],64%
same,Total Cell Count,[1]; [3],315
same,Population Apoptotic (%),[1]; [4],16%
same,Population Fragmented Nuclei (%),[1]; [4],8%
same,Population Healthy Nuclei (%),[1]; [4],42%
same,Population Hoechst High Intensity Objects (%),[1]; [4],6%
same,Population Membrane Permeable-Phenotype (%),[1]; [4],18%
same,Population Mitochondria Different-Phenotype (%),[1]; [4],23%
same,Population Mitotic Cells (%),[1]; [4],83%
same,Population Normal (%),[1]; [4],93%
same,Population Pyknosed Nuclei (%),[1]; [4],48%
same,Population Tubulin-Different-Phenotype (%),[1]; [4],45%
same,Total Cell Count,[1]; [4],182
same,Population Apoptotic (%),[1]; [5],73%
same,Population Fragmented Nuclei (%),[1]; [5],8%
same,Population Healthy Nuclei (%),[1]; [5],33%
same,Population Hoechst High Intensity Objects (%),[1]; [5],14%
same,Population Membrane Permeable-Phenotype (%),[1]; [5],5%
same,Population Mitochondria Different-Phenotype (%),[1]; [5],97%
same,Population Mitotic Cells (%),[1]; [5],26%
same,Population Normal (%),[1]; [5],86%
same,Population Pyknosed Nuclei (%),[1]; [5],57%
same,Total Cell Count,[1]; [5],300
same,Population Apoptotic (%),[1]; [6],45%
same,Population Fragmented Nuclei (%),[1]; [6],5%
same,Population Healthy Nuclei (%),[1]; [6],25%
same,Population Hoechst High Intensity Objects (%),[1]; [6],5%
same,Population Membrane Permeable-Phenotype (%),[1]; [6],14%
same,Population Mitochondria Different-Phenotype (%),[1]; [6],73%
same,Population Mitotic Cells (%),[1]; [6],54%
same,Population Normal (%),[1]; [6],94%
same,Population Pyknosed Nuclei (%),[1]; [6],68%
same,Population Tubulin-Different-Phenotype (%),[1]; [6],100%
same,Total Cell Count,[1]; [6],174
same,Population Apoptotic (%),[1]; [7],45%
same,Population Fragmented Nuclei (%),[1]; [7],9%
same,Population Healthy Nuclei (%),[1]; [7],37%
same,Population Hoechst High Intensity Objects (%),[1]; [7],12%
same,Population Membrane Permeable-Phenotype (%),[1]; [7],4%
same,Population Mitochondria Different-Phenotype (%),[1]; [7],61%
same,Population Mitotic Cells (%),[1]; [7],54%
same,Population Normal (%),[1]; [7],87%
same,Population Pyknosed Nuclei (%),[1]; [7],53%
same,Population Tubulin-Different-Phenotype (%),[1]; [7],51%
same,Total Cell Count,[1]; [7],328
same,Population Apoptotic (%),[1]; [8],12%
same,Population Fragmented Nuclei (%),[1]; [8],6%
same,Population Healthy Nuclei (%),[1]; [8],53%
same,Population Hoechst High Intensity Objects (%),[1]; [8],4%
same,Population Membrane Permeable-Phenotype (%),[1]; [8],14%
same,Population Mitochondria Different-Phenotype (%),[1]; [8],21%
same,Population Mitotic Cells (%),[1]; [8],88%
same,Population Normal (%),[1]; [8],95%
same,Population Pyknosed Nuclei (%),[1]; [8],39%
same,Population Tubulin-Different-Phenotype (%),[1]; [8],45%
same,Total Cell Count,[1]; [8],200
same,Population Apoptotic (%),[1]; [9],65%
same,Population Fragmented Nuclei (%),[1]; [9],7%
same,Population Healthy Nuclei (%),[1]; [9],27%
same,Population Hoechst High Intensity Objects (%),[1]; [9],15%
same,Population Membrane Permeable-Phenotype (%),[1]; [9],4%
same,Population Mitochondria Different-Phenotype (%),[1]; [9],97%
same,Population Mitotic Cells (%),[1]; [9],34%
same,Population Normal (%),[1]; [9],84%
same,Population Pyknosed Nuclei (%),[1]; [9],65%
same,Population Tubulin-Different-Phenotype (%),[1]; [9],95%
same,Total Cell Count,[1]; [9],309
same,Population Apoptotic (%),[1]; [10],67%
same,Population Fragmented Nuclei (%),[1]; [10],5%
same,Population Healthy Nuclei (%),[1]; [10],31%
same,Population Hoechst High Intensity Objects (%),[1]; [10],4%
same,Population Membrane Permeable-Phenotype (%),[1]; [10],8%
same,Population Mitochondria Different-Phenotype (%),[1]; [10],84%
same,Population Mitotic Cells (%),[1]; [10],33%
same,Population Normal (%),[1]; [10],95%
same,Population Pyknosed Nuclei (%),[1]; [10],62%
same,Population Tubulin-Different-Phenotype (%),[1]; [10],100%
same,Total Cell Count,[1]; [10],167
same,Population Apoptotic (%),[1]; [11],46%
same,Population Fragmented Nuclei (%),[1]; [11],11%
same,Population Healthy Nuclei (%),[1]; [11],49%
same,Population Hoechst High Intensity Objects (%),[1]; [11],15%
same,Population Membrane Permeable-Phenotype (%),[1]; [11],4%
same,Population Mitochondria Different-Phenotype (%),[1]; [11],29%
same,Population Mitotic Cells (%),[1]; [11],53%
same,Population Normal (%),[1]; [11],84%
same,Population Pyknosed Nuclei (%),[1]; [11],38%
same,Population Tubulin-Different-Phenotype (%),[1]; [11],44%
same,Total Cell Count,[1]; [11],415
same,Population Apoptotic (%),[1]; [12],19%
same,Population Fragmented Nuclei (%),[1]; [12],6%
same,Population Healthy Nuclei (%),[1]; [12],77%
same,Population Hoechst High Intensity Objects (%),[1]; [12],4%
same,Population Membrane Permeable-Phenotype (%),[1]; [12],15%
same,Population Mitochondria Different-Phenotype (%),[1]; [12],4%
same,Population Mitotic Cells (%),[1]; [12],80%
same,Population Normal (%),[1]; [12],95%
same,Population Pyknosed Nuclei (%),[1]; [12],16%
same,Population Tubulin-Different-Phenotype (%),[1]; [12],42%
same,Total Cell Count,[1]; [12],356
same,Population Apoptotic (%),[1]; [13],53%
same,Population Fragmented Nuclei (%),[1]; [13],14%
same,Population Healthy Nuclei (%),[1]; [13],23%
same,Population Hoechst High Intensity Objects (%),[1]; [13],11%
same,Population Membrane Permeable-Phenotype (%),[1]; [13],5%
same,Population Mitochondria Different-Phenotype (%),[1]; [13],78%
same,Population Mitotic Cells (%),[1]; [13],46%
same,Population Normal (%),[1]; [13],88%
same,Population Pyknosed Nuclei (%),[1]; [13],62%
same,Population Tubulin-Different-Phenotype (%),[1]; [13],100%
same,Total Cell Count,[1]; [13],332
same,Population Apoptotic (%),[1]; [14],63%
same,Population Fragmented Nuclei (%),[1]; [14],6%
same,Population Healthy Nuclei (%),[1]; [14],42%
same,Population Hoechst High Intensity Objects (%),[1]; [14],7%
same,Population Membrane Permeable-Phenotype (%),[1]; [14],17%
same,Population Mitochondria Different-Phenotype (%),[1]; [14],65%
same,Population Mitotic Cells (%),[1]; [14],36%
same,Population Normal (%),[1]; [14],92%
same,Population Pyknosed Nuclei (%),[1]; [14],50%
same,Population Tubulin-Different-Phenotype (%),[1]; [14],98%
same,Total Cell Count,[1]; [14],204
same,Growth Rate,"[2]; 0 h, replicate number 1, timepoint 0 hours",0
same,Growth Rate,"[2]; 6 h, replicate number 1, timepoint 6 hours",0
same,Growth Rate,"[2]; 12 h, replicate number 1, timepoint 12 hours",0
same,Growth Rate,"[2]; 18 h, replicate number 1, timepoint 18 hours",0
same,Growth Rate,"[2]; 18 h, replicate number 2, timepoint 18 hours",1
same,Growth Rate,"[2]; 24 h, replicate number 1, timepoint 24 hours",0
same,Growth Rate,"[2]; 24 h, replicate number 2, timepoint 24 hours",1
